# Screening results from PubChem.
# PG9 Ab binder = small molecules binding HIV-1 gp120 antibody PG9 | TR-FRET gp120-PG9 antibody binding | inhibition, % at 6.7 µM | actives 0.43% (n = 360,000); in the data active = inhibition above about 8.5%
# NTR1 agonist = agonists of human neurotensin receptor NTR1. NTR1-U2OS beta-arrestin-GFP spot imaging, agonist mode. activation, % at 20 µM. actives 0.17% (n = 330,000). AID 493036;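 active = activation at or above 40% of the spot to cytoplasm intensity ratio, with at least 20 cells analyzed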;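 also: 0% = DMSO without peptide and 100% = 100 nM NTR1 peptide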
# Rev-erbA mod = modulates human Rev-erb alpha binding to DNA | Rev-erbα–FITC-DNA binding, fluorescence polarization, 90 min | activity, % at 10 µM | actives 0.79% (n = 370,000);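 active = activity above about 14%, limit read from the data; passing the limit was not always enough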;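 also: 0% = DMSO wells with 35 nM protein and 100% = DMSO wells with 750 nM protein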
# Target sequence (P20393 whole entry, looked up): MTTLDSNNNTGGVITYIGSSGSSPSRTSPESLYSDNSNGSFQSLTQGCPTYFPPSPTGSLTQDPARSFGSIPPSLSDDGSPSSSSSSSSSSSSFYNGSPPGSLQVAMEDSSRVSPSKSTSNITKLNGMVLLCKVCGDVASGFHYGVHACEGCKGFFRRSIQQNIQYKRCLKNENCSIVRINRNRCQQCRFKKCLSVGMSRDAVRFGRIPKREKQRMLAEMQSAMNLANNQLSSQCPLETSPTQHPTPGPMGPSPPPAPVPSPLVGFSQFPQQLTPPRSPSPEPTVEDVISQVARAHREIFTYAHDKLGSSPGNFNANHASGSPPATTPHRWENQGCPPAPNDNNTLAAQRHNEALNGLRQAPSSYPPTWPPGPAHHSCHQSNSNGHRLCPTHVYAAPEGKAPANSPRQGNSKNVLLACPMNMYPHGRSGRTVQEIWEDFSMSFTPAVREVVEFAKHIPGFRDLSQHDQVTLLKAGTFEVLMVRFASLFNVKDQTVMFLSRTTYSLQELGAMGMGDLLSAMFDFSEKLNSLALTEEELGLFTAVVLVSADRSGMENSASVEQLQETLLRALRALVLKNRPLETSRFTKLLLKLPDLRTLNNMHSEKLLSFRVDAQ
# MC4R antag cAMP = antagonists of human melanocortin 4 receptor (MC4R); actives 0.48% (n = 360,000); inhibition, % at 6.5 µM; P32245; AID 540295; MC4R-expressing cells, MTII-stimulated cAMP, LANCE TR-FRET;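 active = inhibition above its plate's cutoff, the mean of tested wells on that plate plus 3 SD, cut at about 29% in these data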;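 also: 0% = Melanotan II alone and 100% = Melanotan II plus saturating MCL0020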
#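 material = U2OS cells stably expressing human melanocortin 4 receptor (MC4R) | also added = Melanotan II challenge | dosing = single nominal compound dose of 6.5 µM | detection = TR-FRET with Eu-cAMP and labeled anti-cAMP, 671 nm | replication = singlicate | timing = compound 30 min, challenge 1 h, detection 1 h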
# MC4R barr agon = human MC4R agonism via beta-arrestin. P32245. U2OS MC4R beta-arrestin complementation, luminescence; percent of melanotan II response, DMSO zero. activation, % at 8.9 µM. actives 0.98% (n = 360,000). AID 540308;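 active = activation above a per-plate cutoff, the mean activation of sample wells on that plate plus 3 SD, cut at about 8% in these data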
# MC4R barr ag = human MC4R beta-arrestin agonism confirmation. shares compounds with MC4R barr agon. activation, % at 8.9 µM. U2OS MC4R beta-arrestin recruitment, luminescence; scaled DMSO 0%, Melanotan II 100%. actives 31% (n = 2,400). AID 602192;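 active = mean activation across replicates above the hit cutoff set in the earlier primary screen, cut at about 8% in these data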
# MOR DOR agonist = OPRM1-OPRD1 heterodimer agonism counter-screen; shares compounds with MC4R barr agon; U2OS PathHunter beta-arrestin, beta-gal luminescence; percent of deltorphin B response, DMSO zero; activation, % at 9.2 µM; actives 5.8% (n = 2,400); AID 602194;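 active = mean activation across replicates exceeds the hit threshold derived in the earlier primary screen, cut at about 18% in these data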;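 also: 100% = deltorphin B at 0.9 µM final and 0% = DMSO alone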
# Starred values were filed as active, the others as inactive; nt = no result shown; ! = not confirmed by another sample. Compounds with a hit are over-represented: about 2.5% of the library has one in this group of screens.
SMILES,PG9 Ab binder,NTR1 agonist,Rev-erbA mod,MC4R antag cAMP,MC4R barr agon,MC4R barr ag,MOR DOR agonist
Cc1ccc(C)c(OCCn2cc(/C=C(\C#N)C(=O)NCc3ccco3)c3ccccc32)c1,0,1,5,19,11*,12*,9
COc1cc(C2/C(=C(\O)c3ccc4c(c3)OCCO4)C(=O)C(=O)N2Cc2ccccc2)ccc1O (stereo not drawn),-1,-1,0,3,-1,nt,nt
N#C/C(=C\c1cn(CCOc2ccccc2)c2ccccc12)C(=O)NCc1cccs1,-2,2,2,8,23*,6,7
CCc1ccc2[nH]cc(S(=O)(=O)c3ccc(C)c(C)c3)c(=O)c2c1,1,1,3,7,-1,nt,nt
CCOc1cc(/C=N/NC(=O)c2nn(C)cc2Br)ccc1OCc1ccccc1Cl,1,7,-4,-9,12*,0,3
Cc1cccc(-c2n[nH]c(=S)n2/N=C/c2ccc(C)s2)c1,0,3,2,5,12*,0,4
COc1ccccc1OCCn1cc(/C=C(\C#N)C(=O)NCc2ccco2)c2ccccc21,0,0,2,8,1,nt,nt
O=C(Nc1ccc(OC(=O)c2ccccc2)c(-c2nc3ccccc3s2)c1)c1ccccc1,-3,2,18,0,-1,nt,nt
N#CC(=Cc1ccccn1)c1nc(-c2ccc(Cl)cc2)cs1,1,nt,2,1,17*,3,3
COc1ccccc1C(=O)O/N=C1/CCCc2c1ccc(OC)c2[N+](=O)[O-],1,4,nt,-1,20*,6,9
CC(=O)C1(C(=O)NCc2ccccc2)CC(c2ccccc2C(F)(F)F)=NO1 (stereo not drawn),nt,nt,-5,nt,nt,nt,nt
Cc1ccc(CSc2nnc(Nc3ccc(C)cc3)s2)cc1,-1,1,4,14,19*,4,4
O=C1C(=O)N(Cc2cccnc2)C(c2cccc([N+](=O)[O-])c2)/C1=C(\O)c1ccc2c(c1)OCCO2 (stereo not drawn),0,-1,0,8,-3,nt,nt
O=C(NN=Cc1ccccc1C(F)(F)F)c1cc(-c2ccc(Cl)cc2)n[nH]1,nt,nt,-2,nt,nt,nt,nt
CN1CCN(Cc2nc3ccccc3c(=O)n2Cc2nc(-c3ccc4ccccc4c3)cs2)CC1,-2,nt,-4,1,9.7*!,13*,12
Cc1ccc(NC(=O)/C(C#N)=C/c2ccc(C)s2)c(C)c1,1,6,6,10,18*,1,4
Cc1ccc(Oc2cc([N+](=O)[O-])cc3c2C(=O)Nc2ccccc2O3)cc1,3,24,-5,7,14*,2,8
COC(=O)c1cc(Cl)c(NC(=O)c2ccc(C(C)(C)C)cc2)cc1OC,0,16,-4,11,0,nt,nt
c1ccc(-c2onc(-c3ccco3)c2-c2ccc3c(c2)OCO3)cc1,0,-2,3,12,10.0*,5,6
CCc1ccc(Nc2nnc(SCC(=O)NC(=O)c3cccn3C)s2)cc1,-1,7,0,-7,20*,4,12
COc1ccc(CNC(=S)Nc2ccc3nc(N4CCOCC4)cc(C)c3c2)cc1,-1,0,0,14,41*,11*,8
Cc1cccc(-c2cccc3c4c([nH]c23)[C@@H]2C[C@H](N(C)C(=O)NC3CCCCC3)[C@H]([C@H](C)O)CN2CC4)c1,nt,nt,0,nt,nt,nt,nt
COc1ccc(CNC(=S)Nc2ccc3nc(N4CCN(C)CC4)cc(C)c3c2)cc1,0,-1,-1,15,0,nt,nt
Cc1ccc(OCC(=O)NNC(=O)C2CCN(c3ncnc4sc(C)c(C)c34)CC2)cc1,-1,4,-2,2,-1,nt,nt
CCOC(=O)c1c(Nc2ccccc2)sc(/C=C2\C=Nc3ccccc32)c1O,nt,5,nt,4,15*,4,5
N#Cc1c(-c2ccccc2)nc(SCc2ccc(Cl)cc2)[nH]c1=O,1,1,-3,3,0,nt,nt
Cc1ccc(NS(=O)(=O)c2ccc3c(c2)C(=O)c2ccccc2C3=O)c(C)c1,-2,nt,1,4,-2,nt,nt
O=C(Nc1cccc(O)c1)c1cc2nc(-c3ccccc3)cc(-c3ccccc3)n2n1,-4,9,2,16,12*,8,5
